Source: ChEMBL document CHEMBL1240529, “Synthesis, anti-inflammatory activity, and in vitro antitumor effect of a novel class of cyclooxygenase inhibitors: 4-(aryloyl)phenyl methyl sulfones” (J Med Chem, 2010)

Columns and labels:
[1] = Cytotoxicity against human HDF cells assessed as inhibition of cell viability at 100 uM by MTT assay; assay type: cell-based; conditions: read-out: INH
Method in brief: (§1)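 Cells were grown in MEM with 10% FBS and antibiotics at 37 °C, 5% CO2, plated at 2.0 × 10^4 cells/well and grown for 72 h. Compound or 0.1% DMSO was added, then MTT (5 mg/mL) for 3 h at 37 °C, read at 570 nm (690 nm blank). […] Inhibition = (DMSO control − treated)/control; two experiments in duplicate.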

NCI-H460 = assay: Cytotoxicity against human NCI-H460 cells assessed as inhibition of cell viability at 10 uM by MTT assay; assay type: functional; method in brief: as §1
HT-29 = assay: Cytotoxicity against human HT-29 cells by MTT assay; assay type: functional, cell-based; method in brief: as §1
K562 = assay: Cytotoxicity against human K562 cells assessed as inhibition of cell viability at 10 uM by trypan blue dye exclusion
[2] = target: T1, Prostaglandin G/H synthase 1 (Ovis aries, UniProt P05979); assay: Inhibition of sheep COX1 by spectrophotometry
T1 sequence (P05979 whole entry): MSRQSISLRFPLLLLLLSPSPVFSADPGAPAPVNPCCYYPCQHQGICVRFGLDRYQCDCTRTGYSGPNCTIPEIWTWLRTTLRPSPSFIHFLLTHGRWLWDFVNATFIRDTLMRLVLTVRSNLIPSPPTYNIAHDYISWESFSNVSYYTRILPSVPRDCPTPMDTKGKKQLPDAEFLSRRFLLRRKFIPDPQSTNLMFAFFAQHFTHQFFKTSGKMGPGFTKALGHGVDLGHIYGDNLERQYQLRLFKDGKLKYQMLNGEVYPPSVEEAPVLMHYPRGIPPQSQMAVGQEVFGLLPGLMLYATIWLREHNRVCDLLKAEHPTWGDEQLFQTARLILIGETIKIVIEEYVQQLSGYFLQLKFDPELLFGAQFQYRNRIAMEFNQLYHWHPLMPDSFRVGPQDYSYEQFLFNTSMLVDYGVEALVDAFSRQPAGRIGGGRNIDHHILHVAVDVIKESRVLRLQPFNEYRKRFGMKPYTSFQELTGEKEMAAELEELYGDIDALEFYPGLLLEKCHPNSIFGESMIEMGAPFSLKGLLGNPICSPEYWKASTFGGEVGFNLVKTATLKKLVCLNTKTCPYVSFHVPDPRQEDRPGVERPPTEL

Rattus norvegicus [3] = assay: Antiinflammatory activity in Sprague-Dawley rat assessed as inhibition of carrageenan induced paw swelling at 70 mg/kg, po after 4 hrs
Rattus norvegicus [4] = assay: Antiinflammatory activity in Sprague-Dawley rat assessed as inhibition of carrageenan induced paw swelling at 70 mg/kg, po after 3 hrs

| Compound | cytotoxicity at 100 µM [1] | inhibition at 10 µM (NCI-H460) | IC50 (HT-29) | inhibition at 10 µM (K562) | IC50 [2] | inhibition in vivo at 70 mg/kg (Rattus norvegicus [3]) | inhibition in vivo at 70 mg/kg (Rattus norvegicus [4]) |
| --- | --- | --- | --- | --- | --- | --- | --- |
| CC(C)[C@H](CO)Nc1nc(Nc2cccc(Cl)c2)c2ncn(C(C)C)c2n1 [PURVALANOLA] | 88.6% | 3.98% | > 100 µM | 75.1% | – | – | – |
| CS(=O)(=O)c1ccc(N2CCN(c3ccc(F)cc3)CC2)cc1 | 36.1% | 3.1% | 65.8 µM | 17.7% | 80 µM | – | – |
| CC(C)Cc1ccc([C@H](C)C(=O)O)cc1 [DEXIBUPROFEN] | – | – | – | – | – | 23.9% | – |
| CS(=O)(=O)c1ccc(C(=O)c2ccsc2)cc1 | 31.2% | 2% | 75.7 µM | 14.6% | 144 µM | – | – |
| Cn1cc(C(=O)c2ccc(S(C)(=O)=O)cc2)c2ccccc21 | 30.8% | 7% | 70.4 µM | 2.1% | 76.4 µM | – | – |
| CS(=O)(=O)c1ccc(C(=O)c2ccco2)cc1 | 30.7% | 3% | 383 µM | 8.3% | 15.1 µM | 37.8% | 45.5% |
| CS(=O)(=O)c1ccc(-c2ccccn2)cc1 | – | – | – | – | 89.6 µM | 51.4% | 53.7% |
| CS(=O)(=O)c1ccc(-n2ccc3ccccc32)cc1 | 34.3% | 12.2% | 85 µM | 16.6% | 78.7 µM | 46% | 48.7% |
| CS(=O)(=O)c1ccc(C(=O)c2ccn(-c3ccccc3F)c2)cc1 | 13.4% | 54.8% | 96.1 µM | 12.5% | 34.6 µM | – | – |
| CS(=O)(=O)c1ccc(C(=O)c2ccc(F)cc2)cc1 | – | – | – | – | 107 µM | – | – |
| CS(=O)(=O)c1ccc(C(=O)c2cccn2-c2ccccc2F)cc1 | 45% | 13.3% | 34.1 µM | 2.1% | 183 µM | 4.4% | 13.7% |
| Cc1ccc(-c2cc(C(F)(F)F)nn2-c2ccc(S(N)(=O)=O)cc2)cc1 [CELECOXIB] | 92% | 9.75% | 45.5 µM | 38.8% | – | – | – |
| CS(=O)(=O)c1ccc(Nc2ccc(F)cc2)cc1 | 37.4% | 1.8% | 130 µM | 13.5% | 141 µM | 32.6% | 41.9% |
| CS(=O)(=O)c1ccc(C2Oc3ccccc3-n3cccc32)cc1 (configuration not stated) | 12.3% | 6.6% | 100 µM | 13.5% | 177 µM | – | – |
| CS(=O)(=O)c1ccc(C(=O)c2c[nH]c3ccccc23)cc1 | – | – | – | – | 26.7 µM | – | – |
| CS(=O)(=O)c1ccc(C(=O)c2cccs2)cc1 | 25.7% | 3% | 122 µM | 1% | – | 56% | 59.7% |
| CS(=O)(=O)c1ccc(C(=O)c2ccc(Br)cc2)cc1 | 29.4% | 12.7% | 100 µM | 6.2% | 150 µM | 8.1% | 22% |
| CS(=O)(=O)c1ccc(C(=O)c2ccoc2)cc1 | 36.2% | 6% | 104 µM | 8.3% | 150 µM | 22.2% | 27% |
| CS(=O)(=O)c1ccc(-n2cccc2)cc1 | 28.9% | 3% | 146 µM | 1% | 86 µM | – | – |
